Reference: ChEMBL document CHEMBL3861959, “Synthesis and antiproliferative evaluation of novel 2-(4H-1,2,4-triazole-3-ylthio)acetamide derivatives as inducers of apoptosis in cancer cells” (Eur J Med Chem, 2016)
Active and inactive are the calls of the source. No cut-off for these calls is given here.

Experiments:
[1] = Cytotoxicity against human HOP92 cells assessed as cell growth at 10^-5 M after 48 hrs by SRB assay relative to control; assay type: functional; settings: HOP-92, 48 h, read-out: Activity
Method in brief: (§1)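 NCI single-dose primary screen run under the US NCI protocol. Compounds tested at 10 µM across the 60-cell-line panel, with growth percent reported for each line.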

[2] = Cytotoxicity against human A549 cells assessed as decrease in cell proliferation after 48 hrs by MTT assay; assay type: functional, cell-based; settings: A549, 48 h
Method in brief: (§2)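 MTT viability assay in A549, K562 and PC-3 cells. Media carried 10% FBS, 1% L-glutamine and penicillin/streptomycin, at 37 °C in 5% CO2. Cells seeded and left overnight, then exposed to 5–100 µM compound for 48 h. MTT added to 0.5 mg/ml final for 4 h, medium removed, and SDS buffer added. Data given as mean ± SD, analysed by ANOVA/Tukey.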

[3] = Cytotoxicity against human COLO205 cells assessed as cell growth at 10^-5 M after 48 hrs by SRB assay relative to control; assay type: functional; settings: COLO 205, 48 h, read-out: Activity; method in brief: as §1
A549 [4] = test: Induction of apoptosis in human A549 cells assessed as downregulation of Bcl-2 levels by […]; assay type: functional, cell-based
[5] = Cytotoxicity against human MDA-MB-231 cells assessed as cell growth at 10^-5 M after 48 hrs by SRB assay relative to control; assay type: functional; settings: MDA-MB-231, 48 h, read-out: Activity; method in brief: as §1
A549 [6] = test: Disruption of mitochondrial membrane potential in human A549 cells after 72 hrs by JC1 staining-based assay; assay type: functional, cell-based
Method in brief: (§3)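 Cells seeded and treated with 10, 20 and 50 µM compound. Cells pelleted at 600 × g, resuspended in JC-1 dye, and incubated at 37 °C in 5% CO2 for 15 min. Green monomers mark disrupted membrane potential; orange aggregates mark intact potential.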

[7] = Induction of apoptosis in human A549 cells assessed as upregulation of caspase-3 levels using DEVD-pNA substrate by ELISA; assay type: functional, cell-based
Method in brief: (§4)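 Supernatant protein measured by Bradford. 200 µg protein incubated with pNA substrate (DEVD-pNA for caspase-3) using a colorimetric kit. Data given as mean ± SD; one-way ANOVA with Tukey test, p < 0.05.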

[8] = Induction of apoptosis in human A549 cells assessed as upregulation of caspase-8 levels at 50 uM using IETD-pNA substrate by ELISA; assay type: functional, cell-based
K562 [9] = test: Induction of apoptosis in human K562 cells assessed as downregulation of Bcl-2 levels after 72 hrs by […]; assay type: functional, cell-based
[10] = Induction of apoptosis in human K562 cells assessed as upregulation of caspase-3 levels using DEVD-pNA substrate after 72 hrs by ELISA; assay type: functional, cell-based; method in brief: as §4
[11] = (§5) Cytotoxicity against human K562 cells assessed as decrease in cell proliferation after 48 hrs by MTT assay; assay type: functional, cell-based; settings: K562, 48 h; method in brief: as §2
K562 [12] = test: as §5; assay type: functional, cell-based; method in brief: as §2
K562 [13] = test: Disruption of mitochondrial membrane potential in human K562 cells after 72 hrs by JC1 staining-based assay; assay type: functional, cell-based; method in brief: as §3
[14] = Induction of apoptosis in human PC3 cells assessed as upregulation of caspase-3 levels using DEVD-pNA substrate by ELISA; assay type: functional, cell-based; settings: PC-3; method in brief: as §4
PC-3 [15] = test: Induction of apoptosis in human PC3 cells assessed as downregulation of Bcl-2 levels by […]; assay type: functional, cell-based
PC-3 [16] = test: Disruption of mitochondrial membrane potential in human PC3 cells at 10 to 50 uM after 72 hrs by JC1 staining-based assay; assay type: functional, cell-based; method in brief: as §3
[17] = Cytotoxicity against human PC3 cells assessed as decrease in cell proliferation after 48 hrs by MTT assay; assay type: functional, cell-based; settings: PC-3, 48 h; method in brief: as §2

SMILES | growth at 10 µM [1] [%] | IC50 [2] [µM] | growth at 10 µM [3] [%] | Activity (A549 [4]) | growth at 10 µM [5] [%] | Activity (A549 [6]) | Activity [7] | Activity [8] | Activity (K562 [9]) | Activity [10] | IC50 [11] [µM] | Activity (K562 [12]) | Activity (K562 [13]) | Activity [14] | Activity (PC-3 [15]) | Activity (PC-3 [16]) | IC50 [17] [µM]
Cc1ccc(C(C)C)c(OCc2nnc(SCC(=O)Nc3ccc(Cl)cc3)n2Cc2ccccc2)c1 | 78 | 7.9 | 78.2 | Dose-dependent effect | 75.7 | Dose-dependent effect | Dose-dependent effect | Active | – | – | – | – | – | – | – | – | –
CC(=O)Nc1ccc(OCc2nnc(SCC(=O)Nc3ccc(Br)cc3)n2Cc2ccccc2)cc1 | 70.9 | – | 105 | – | 75 | – | – | – | Dose-dependent effect | Dose-dependent effect | 7.71 | Dose-dependent effect | Dose-dependent effect | – | – | – | –
Cc1ccc(C(C)C)c(OCc2nnc(SCC(=O)Nc3ccc(S(N)(=O)=O)cc3)n2Cc2ccccc2)c1 | 75.2 | – | 90.2 | – | 69.1 | – | – | – | – | – | – | – | – | Dose-dependent effect | Dose-dependent effect | Active | 5.96
